Assay results as given in ChEMBL document CHEMBL4266025, “Stereoselective Synthesis of the Isomers of Notoincisol A: Assigment of the Absolute Configuration of this Natural Product and Biological Evaluation” (J Nat Prod, 2018).
Activity calls are given as the source filed them. The rule behind the calls is not given here.

Columns and labels:
[1] = system: HEK293; test: Cytotoxicity against HEK293 cells assessed as decrease in cell viability at 10 uM after 24 hrs by resazurin based assay; details: human, hek293, 24 h
How it was run: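 HEK293 cells seeded at 4 × 10^4 cells/well, grown overnight, then exposed to compound at 0.3, 1, 3, 10 and 30 μM for 24 h. Resazurin (10 μg/mL in PBS) added for 4 h at 37 °C. Resorufin fluorescence read at 535 nm excitation/590 nm emission as the viability measure.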

[2] = target: T1, Peroxisome proliferator-activated receptor gamma (Homo sapiens) (UniProt P37231); test: Transactivation of human full length PPARgamma expressed in HEK293 cells up to 3 uM after 18 hrs by luciferase reporter gene based luminescence assay; format: cell-based
T1 sequence (whole entry): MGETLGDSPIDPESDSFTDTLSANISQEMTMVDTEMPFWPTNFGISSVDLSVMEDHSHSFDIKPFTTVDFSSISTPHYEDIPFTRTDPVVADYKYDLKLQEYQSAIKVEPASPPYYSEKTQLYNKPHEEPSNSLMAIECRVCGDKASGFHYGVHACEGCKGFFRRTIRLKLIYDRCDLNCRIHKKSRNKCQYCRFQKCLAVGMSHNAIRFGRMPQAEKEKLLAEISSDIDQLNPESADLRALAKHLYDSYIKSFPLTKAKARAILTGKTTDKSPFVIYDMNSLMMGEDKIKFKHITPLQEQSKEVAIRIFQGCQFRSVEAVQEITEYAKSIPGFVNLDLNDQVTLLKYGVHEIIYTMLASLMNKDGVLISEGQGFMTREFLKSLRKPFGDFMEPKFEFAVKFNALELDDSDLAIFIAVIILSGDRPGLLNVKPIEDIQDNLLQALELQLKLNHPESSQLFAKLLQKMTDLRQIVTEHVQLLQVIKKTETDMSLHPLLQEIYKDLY
How it was run: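 HEK293 cells transfected for 6 h with full-length human PPARγ, a PPRE-firefly luciferase reporter and pEGFP-N1 (internal control). Cells reseeded in serum-free DMEM, dosed at 0.1–30 μM in DMSO and incubated 18 h. Luciferase/EGFP ratio expressed as fold induction over 0.1% DMSO; pioglitazone 5 μM as positive control. EC50 from a variable-slope sigmoidal fit.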

[3] = target: GABA-A receptor alpha-1/beta-3 (Homo sapiens) (UniProt P14867+P28472); test: Positive allosteric modulation of GABAA receptor alpha1beta3 (unknown origin) expressed in Xenopus laevis oocytes assessed as GABA-stimulated current amplitude at 1 to 10 uM up to 120 secs by electrophysiological method; format: cell-based
How it was run: (§1)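 Two-electrode voltage clamp on Xenopus oocytes injected with subunit mRNA mixtures (α1β3 or α1β2γ2). Compounds at 1 and 10 μM, diluted into measurement buffer, co-applied with GABA at EC3-5, EC20, EC50 and EC80. Result taken as enhancement of the GABA-elicited current.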

[4] = system: Oocyte; test: Induction of current amplitude in Xenopus laevis oocytes after […] by electrophysiological method; format: functional, cell-based
[5] = target: GABA-A receptor; alpha-1/beta-2/gamma-2 (Homo sapiens) (UniProt P14867+P47870+P18507); test: Positive allosteric modulation of GABAA receptor alpha1beta2gamma2 (unknown origin) expressed in Xenopus laevis oocytes assessed as GABA-stimulated current amplitude at 1 to 10 uM incubated for 120 secs by electrophysiological method relative to control; format: cell-based; how it was run: as §1

## C=CC(O)C#CC#CC(/C=C\CCCCCCC)OC(=O)/C=C/c1ccc(O)c(OC)c1 (stereo not drawn)
[1]
  Activity: Toxic
[2]
  Activity: inactive

## C=C[C@H](O)C#CC#C[C@@H](O)/C=C\CCCCCCC
[1]
  Activity: Toxic
[2]
  Activity: inactive

## C=C[C@@H](O)C#CC#C[C@H](/C=C\CCCCCCC)OC(=O)/C=C/c1ccc(O)c(OC)c1
[3]
  Activity: Active
[4]
  Activity: Active
[5]
  fold change (FC): 4

## CCC[C@@H](O)/C=C/C=C/C=C/C#CC#CCCCO [CICUTOXIN]
[1]
  Activity: Toxic
[2]
  Activity: inactive

## CCC[C@@H](O)CC/C=C/C=C/C#CC#CCCCO [DIHYDROOENANTHOTOXIN]
[1]
  Activity: Toxic
[2]
  Activity: inactive

## C=C[C@H](O)C#CC#C[C@@H](/C=C\CCCCCCC)OC(=O)/C=C/c1ccc(O)c(OC)c1
[3]
  Activity: Active
[4]
  Activity: Active
[2]
  Activity: inactive
[5]
  fold change (FC): 4

## C=C[C@@H](O)C#CC#C[C@@H](/C=C\CCCCCCC)OC(=O)/C=C/c1ccc(O)c(OC)c1
[3]
  Activity: Active
[4]
  Activity: Active
[2]
  Activity: inactive
[5]
  fold change (FC): 4

## C=C[C@H](O)C#CC#C[C@H](/C=C\CCCCCCC)OC(=O)/C=C/c1ccc(O)c(OC)c1
[3]
  Activity: Active
[4]
  Activity: Active
[2]
  Activity: inactive
[5]
  fold change (FC): 4
